# The list is not random: actives were taken first. Their share in the collection is about 5%.
# CSC inhib – blocks cancer stem cells; cancer stem cell-like cells viability, luminescence; inhibition, % at 7.5 µM; 300,000 compounds, 1.1% hits; in the data active = inhibition above about 75%; tested in HMLE shEcad cells
# Mdm2-MdmX inh – disrupts the human Mdm2-MdmX interaction; O15151+Q00987; SaOS-2 split-luciferase Mdm2/MdmX complementation, luminescence; inhibition, % at 8 µM; 330,000 compounds, 3% hits; AID 485346;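 active = inhibition of at least 50% at 8 µM in the primary screen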
# Target sequence (O15151 whole entry, looked up): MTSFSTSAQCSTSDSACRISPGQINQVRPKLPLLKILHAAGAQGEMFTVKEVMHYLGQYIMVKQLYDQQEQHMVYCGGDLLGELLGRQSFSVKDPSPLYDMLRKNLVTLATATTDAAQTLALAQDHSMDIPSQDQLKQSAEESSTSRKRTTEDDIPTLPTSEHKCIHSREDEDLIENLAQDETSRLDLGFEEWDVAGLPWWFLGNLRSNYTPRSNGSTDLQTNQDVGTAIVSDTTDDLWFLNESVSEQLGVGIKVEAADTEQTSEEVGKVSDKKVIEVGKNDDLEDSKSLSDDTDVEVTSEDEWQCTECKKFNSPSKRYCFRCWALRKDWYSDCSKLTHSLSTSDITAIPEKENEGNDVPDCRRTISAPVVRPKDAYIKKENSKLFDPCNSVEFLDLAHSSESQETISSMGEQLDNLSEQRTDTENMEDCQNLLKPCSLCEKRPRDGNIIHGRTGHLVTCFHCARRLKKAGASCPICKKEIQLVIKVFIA
# Target sequence (Q00987 whole entry, looked up): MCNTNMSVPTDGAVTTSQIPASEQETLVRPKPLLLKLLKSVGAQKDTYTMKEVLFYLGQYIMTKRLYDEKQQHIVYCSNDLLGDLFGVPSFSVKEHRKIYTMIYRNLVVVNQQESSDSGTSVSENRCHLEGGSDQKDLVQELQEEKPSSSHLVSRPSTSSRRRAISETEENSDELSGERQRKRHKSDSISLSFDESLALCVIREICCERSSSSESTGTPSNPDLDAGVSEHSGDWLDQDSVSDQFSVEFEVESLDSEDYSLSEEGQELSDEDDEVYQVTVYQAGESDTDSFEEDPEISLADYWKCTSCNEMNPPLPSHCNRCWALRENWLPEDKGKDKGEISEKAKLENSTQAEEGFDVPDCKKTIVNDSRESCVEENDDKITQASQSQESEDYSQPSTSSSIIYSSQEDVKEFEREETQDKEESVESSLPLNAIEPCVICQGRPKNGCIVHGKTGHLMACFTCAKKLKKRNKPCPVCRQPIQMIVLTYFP
# XBP1 UPR activ – activators of adaptive arm of unfolded protein response (XBP1). 330,000 compounds, 0.33% hits. activation, % at 20 µM. CHO-XBP1 luciferase reporter, IRE1-XBP1 UPR activation, luminescence; percent of tunicamycin response, DMSO as zero. AID 463104;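 active = versus positive control, 20 µM dose yields 30% or more activation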;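 note: 100% = tunicamycin at 10 µg/mL and 0% = DMSO only wells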
#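 Material: CHO-XBP1 cells stably carrying IRE1-XBP1-driven luciferase reporter / Amount: 1000 cells per well / Compound: 20 µM, 1% DMSO / Times: 6 h treatment, 37 °C / Detection: luciferase luminescence / Measure: % activation of reporter signal versus tunicamycin and DMSO controls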
# T cruzi repl – T. cruzi replication inhibition. T. cruzi beta-gal in NIH3T3, luminescence, 90 h. inhibition, % (concentration not given with the values). 300,000 compounds, 1.4% hits;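 active = mean inhibition across valid replicates above about 55%, limit read from the data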;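 note: signal also drops with host cell toxicity which is not excluded here; 0% = plate median of DMSO wells and 100% = zero luminescence signal; higher percent means less beta-gal luminescence so fewer parasites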
#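 System – NIH/3T3 host cells with β-galactosidase reporter T. cruzi · Doses – single 50 nL compound addition per well in DMSO · Reagent – 5000 T. cruzi trypomastigotes/well · Medium – Low-serum DMEM with 2% FBS · Timing – ≥90 h infection period, 3 h prior cell attachment · Evaluation – parasite load inhibition, % · Technique – GalScreen luminescence, 60 min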
# UPR CHOP act – activators of apoptotic arm of unfolded protein response (CHOP). CHO-CHOP luciferase reporter, UPR activation, luminescence; percent of tunicamycin response over DMSO baseline. activation, % at 10 µM. 330,000 compounds, 0.34% hits;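 active = at 10 µM dose, activation of 40% or more, normalized to positive control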;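 note: 100% = tunicamycin at 10 µg/mL and 0% = DMSO alone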
#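 Test system: CHO CHOP reporter cells. Input: 500 CHO-CHOP cells per well. Medium: F12 with 10% FBS. Technique: luciferase luminescence. Measure: percent activation relative to tunicamycin control. Dosing: 10 µM compound, 0.5% DMSO. Timing: 16-18 h cell attachment, then 6 h compound exposure, 37 °C.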
# Beta apoptosis – beta cell apoptosis inhibition. INS-1E cytokine-induced death, ATP luminescence, 48 h; percent of positive-control rescue, neutral wells zero. protection from apoptosis, % (concentration not given with the values). 300,000 compounds, 0.8% hits. AID 435005;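 active = Every replicate reaches about 75%, or at least half do and their mean reaches it too, limit read from the data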;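 note: 0% = cytokine-treated negative control wells and 100% = positive control rescue; higher means more ATP so stronger rescue from cytokine killing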
# Mdm2-MdmX conf – human Mdm2/MdmX binding inhibition, confirmed; shares compounds with Mdm2-MdmX inh; luminescent assay; inhibition, % at 8 µM; 10,000 compounds, 55% hits; AID 489028; in the data active = inhibition above about 40%
# Full FLuc ctr – counter-screen for Mdm2/MdmX inhibitors: full-length luciferase; inhibition, % at 8 µM; shares compounds with Mdm2-MdmX inh; SaOS-2 full-length luciferase counterscreen, luminescence; AID 504607; 6,200 compounds, 77% hits;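 active = mean inhibition at 8 µM reaching about 37%, which flags the compound as non-specific, limit read from the data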;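 note: p53-null SaOS-2 cells with luciferase driven by a doxycycline-inducible promoter; compound on cells about two nights before reading with doxycycline added after day one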
# An asterisk follows results filed as active; nt = no result given.
SMILES,CSC inhib,Mdm2-MdmX inh,XBP1 UPR activ,T cruzi repl,UPR CHOP act,Beta apoptosis,Mdm2-MdmX conf,others
Cc1cc(NCCCn2ccnc2)n2nc(-c3ccc(Cl)cc3)cc2n1,26.8,4.5,3.0,25.3,2.9,15.5,nt,
Cn1cc([N+](=O)[O-])c(C(=O)Nc2ccc(-c3nc4ccccc4o3)cc2)n1,103.8*,51.7*,1.7,6.0,9.1,-8.6,49.3*,Full FLuc ctr=42.7*
COC(=O)c1c(NC(=O)CSc2ncnc3c2cnn3-c2ccccc2Cl)sc2c1CCCC2,11.5,53.3*,-2.4,22.1,-3.1,7.1,12.8,
CCc1nc(SCC(=O)N2c3ccccc3CC2C)c2c(C)c(C)sc2n1 (stereo not drawn),48.5,98.0*,-0.3,28.1,0.8,20.3,93.0*,Full FLuc ctr=52.8*
COc1ccc(CS(=O)(=O)/C(Cl)=C(/Cl)C(=O)Nc2ccc(OC)nc2)cc1,108.8*,93.9*,-9.5,21.9,6.3,51.7,97.3*,Full FLuc ctr=50.8*
O=C(CCCN1C(=O)/C(=C/c2ccccc2Cl)SC1=S)NNC(=O)c1ccncc1,-8.6,1.0,-7.2,2.5,-3.3,-8.3,nt,
COc1ccc(OC)c(NC(=O)CN(Cc2ccc(F)cc2)C2CCCCC2)c1,22.7,51.7*,-0.5,23.0,12.6,100.5*,23.3,
O=[N+]([O-])c1ccc(N/N=C/c2ccc(O)c(O)c2O)c(S(=O)(=O)N2CCOCC2)c1,nt,18.4,0.2,11.1,6.5,nt,nt,
COc1ccc(N2C(=O)CC(S/C(N)=N/N=C(\C)c3cccs3)C2=O)cc1 (stereo not drawn),-4.4,15.9,1.6,-5.6,-1.7,-5.7,nt,
CN(C)c1ccc(C2CNC(c3ccc(Cl)c([N+](=O)[O-])c3)c3[nH]c4ccccc4c32)cc1 (stereo not drawn),nt,54.1*,-0.7,57.4*,-0.7,7.0,28.6,Full FLuc ctr=62.0*
O=C(COC(=O)CNC(=O)c1ccccc1F)NC12CC3CC(CC(C3)C1)C2,3.2,-21.3,-0.2,nt,1.0,-6.0,nt,
COC(=O)c1ccc(-c2csc(NC(=O)c3ccc(S(=O)(=O)N4CCc5ccccc5C4)cc3)n2)cc1,nt,50.7*,16.9,-1.8,18.1,-6.3,9.6,
Cc1[nH]nc(-c2ccc(OCc3cnn(-c4ccccc4)c3)cc2O)c1Oc1ccc(F)cc1,4.8,39.1,-2.4,-5.5,-1.8,4.7,nt,
N#CC1=C(N)Oc2c(ccc3cccnc23)C1c1ccccc1 (stereo not drawn),38.6,74.7*,-2.3,53.0,0.0,97.2*,57.9*,Full FLuc ctr=53.7*
Cn1c(SCC(=O)Nc2cccc(Br)c2)nnc1-c1cc2ccccc2o1,nt,62.7*,-2.9,-5.3,0.4,-2.3,-18.6,
N#CC(C#N)=C(Nc1ccc(F)cc1)SCc1cccc(F)c1,58.0,89.8*,2.4,-33.7,2.7,101.8*,91.6*,Full FLuc ctr=23.3
Cc1nc(Nc2nc(CSc3ccc(Cl)cc3)cc(=O)[nH]2)nc2ccccc12,-35.4,25.0,7.0,9.0,3.6,15.9,nt,
CN(CC(=O)NCCc1ccccc1)S(=O)(=O)c1ccccc1,-6.3,26.0,-2.6,-8.3,0.9,0.7,nt,
O=C(OCC(O)COc1ccccc1)c1ccc([N+](=O)[O-])cc1 (stereo not drawn),3.1,-35.0,0.1,15.6,-1.2,7.9,nt,
O=C(Nc1ccc2oc(=O)ccc2c1)c1cc2ccccc2o1,9.6,-112.1,-0.5,-2.1,3.2,11.6,nt,
O=C(C1CC1)N1CCN(C(c2ccccc2)c2ccccc2)CC1,-2.3,21.3,-1.9,8.8,-1.4,-2.2,nt,
COc1ccc2[nH]c3c(c2c1)CCN1C(=O)C(CC(=O)NCC24CC5CC(CC(C5)C2)C4)C[C@H](C(=O)N2CCOCC2)[C@@]31C (stereo partly drawn),nt,7.6,1.6,nt,3.7,nt,nt,
COc1ccc(C2=Nn3c(nnc3-c3ccccc3OC)SC2)cc1OC1CCOC1 (stereo not drawn),46.2,71.1*,16.3,nt,-2.3,7.0,73.3*,Full FLuc ctr=95.3*
O=C(CNc1ccc2ccccc2c1)N/N=C/C=C/c1cccc([N+](=O)[O-])c1,28.1,82.4*,-0.7,-21.2,1.1,-6.3,11.9,
COCCn1c(SCC(=O)c2c(-c3ccccc3)n(C)c3ccccc23)nnc1-c1ccncc1,6.4,-0.7,9.4,23.3,1.5,-3.2,nt,
SMILES,CSC inhib,Mdm2-MdmX inh,XBP1 UPR activ,T cruzi repl,UPR CHOP act,Beta apoptosis,Mdm2-MdmX conf,others
COC(=O)[C@@]12CCCCN1[C@H](c1ccc(-c3ccc(F)cc3)cc1)[C@H]1C(=O)N(C)C(=O)[C@H]12,nt,63.6*,-1.2,nt,-1.2,-5.6,46.2*,Full FLuc ctr=48.4*
O=C(Sc1cccc2cccnc12)c1ccccc1Br,23.9,96.6*,-0.2,-1.0,62.3*,51.9,89.7*,Full FLuc ctr=4.2
O=C(NCC(=O)N1CCN(S(=O)(=O)/C=C/c2ccccc2)CC1)c1ccc(Cl)cc1,-6.7,2.6,0.0,3.4,0.6,-2.9,nt,
c1ccc(Nc2nc(N3CCCC3)nc(N3CCOCC3)n2)cc1,-1.9,19.6,1.8,27.0,-2.7,-2.7,nt,
CC1CCCC(CC(=O)O)(CC(=O)O)C1 (stereo not drawn),-20.0,9.3,-3.2,-4.0,-0.1,0.5,nt,
OC1(C#Cc2c(-c3ccsc3)oc3ccc(N4CCOCC4)cc23)CCCCC1,4.4,23.7,9.5,13.9,0.5,nt,nt,
CCOC(=O)c1c(NC(=O)CCS(=O)(=O)c2ccccc2)sc2c1CC(C)(C)NC2(C)C,-3.4,14.2,-3.8,12.7,-0.4,-0.4,nt,
COc1cc(OC)cc(-c2nnc(Nc3nc4c(F)cccc4s3)o2)c1,-3.6,41.5,4.2,-23.3,2.3,17.7,nt,
Cc1ccc(C(=O)Nc2nc(-c3ccccn3)cs2)o1,31.1,73.7*,-1.6,44.9,2.5,61.8,56.4*,Full FLuc ctr=40.0*
CC(C)(C)c1cnnn1-c1ccc(C=O)cc1,0.6,-16.2,0.7,-19.9,1.8,nt,nt,
Cn1nnc2c[n+](CC(=O)c3ccc4ccccc4c3)cc(Br)c21,5.4,65.0*,3.7,-15.7,29.3,-5.1,32.1,Full FLuc ctr=62.9*
CCC(=O)Nc1cccc(-c2nnc(-c3cccc(NC(=O)CC)c3)o2)c1,-11.4,22.8,-1.3,12.8,-1.7,13.2,nt,
C/C(=N\NC(=O)COc1ccccc1-c1ccccc1)c1cccnc1,-10.0,14.1,-1.4,1.5,-0.9,-1.0,nt,
COc1cc(OC)c(NC(=O)C(=O)CC(=O)c2ccc(C)cc2C)cc1Cl,26.8,51.5*,2.3,34.4,9.1,-9.5,29.2,Full FLuc ctr=81.3*
O=C(COc1ccc(C(=O)c2ccccc2)cc1)NCc1ccc(F)cc1,0.0,63.2*,0.9,-16.2,-1.4,0.5,67.0*,Full FLuc ctr=76.2*
O=C(NCc1ccc(Cl)cc1)N1CCN(Cc2ccccc2)CC1,-4.9,23.7,-0.5,-33.4,0.3,48.8,nt,
